The source of these data is ChEMBL document CHEMBL3351800, “Combination of 2-methoxy-3-phenylsulfonylaminobenzamide and 2-aminobenzothiazole to discover novel anticancer agents” (Bioorg Med Chem, 2014).

pIC50: −log10 of the molar value. Active and inactive are the calls of the source. The calls are words filed in the database; no cut-off is given here.

Series [1] in a line: Antiproliferative activity against human HCT116 cells […] by MTT assay. The format is functional, cell-based. As to conditions: HCT-116. For orientation: Tetrazolium assays rely on reduction of a dye to a coloured formazan, in cell work by metabolically active cells.
A further series has as its system A549. Put plainly: Antiproliferative activity against human A549 cells after 72 hrs by MTT assay. In kind it is functional, cell-based. The conditions noted are these: A549, 72 h. The method in brief: (§1)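 Cells kept as monolayers in DMEM with 10% FBS, 5% CO2, 37 °C. Seeded at 3000-5000 cells/well, grown 24 h before dosing. Treated with 100.0, 10.0, 1.0, 0.1 and 0.01 μM of compound for 48 h. MTT (5 mg/ml in medium) added for 4 h, formazan pelleted, dissolved in DMSO, OD read at 490 nm. IC50 derived from inhibition ratios. Three separate experiments, each in triplicate.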

Series [2] can be described thus: Antiproliferative activity against human U87MG cells after 72 hrs by MTT assay. The format is functional, cell-based, U-87MG ATCC. As to conditions: U-87 MG. The gist of the method: as §1
The subject of another series is MCF7. Nature of the series: Antiproliferative activity against human MCF7 cells […] by MTT assay. In kind it is functional, cell-based.
Series [3] deals with Mus musculus. Put plainly: Toxicity in human HCT116 cells xenografted BALB/C mouse assessed as weight loss at 10 to 30 mg/kg, po dosed once daily for 14 days. The conditions noted are these: in vivo, 336 h. Also on record: dose 10-30 mg/kg, route oral. The format is organism-based, HCT-116. The gist of the method: (§2)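 Male BALB/C nude mice (18-20 g) carried subcutaneous flank HCT-116 xenografts (3×10^6 cells), randomised at 100 mm³. Compound dosed orally in NMP/PEG300 (1:9) once daily for 14 days; controls got vehicle alone. Body weight recorded every 3-4 days until sacrifice on day 26.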
(In general: Xenograft models place foreign cells or tissue in a host animal.)

Series [4] in a line: Antitumor activity against human HCT116 cells xenografted in BALB/C mouse assessed as reduction in tumor volume at 30 mg/kg, po dosed once daily for 14 days. The format is functional. As to conditions: HCT-116, 336 h. The method in brief: (§3)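 Male BALB/C nude mice (SPF, 18-20 g) received 3×10^6 HCT-116 cells subcutaneously in the flank. At 100 mm³ tumours, animals were randomised (8 controls, 5 per drug group). Compound given orally in NMP/PEG300 (1:9) once daily for 14 days; controls got vehicle. Tumour volume (length × width × width/2) recorded every 3-4 days. Sacrifice on day 26, inhibition ratios from tumour volume and weight. Mean ± standard error.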

A short description of series [5]: Antitumor activity against human HCT116 cells xenografted in BALB/C mouse assessed as reduction in tumor volume at 10 mg/kg, po dosed once daily for 14 days. The format is functional. The conditions noted are these: HCT-116, 336 h. The method in brief:
as §3

A further series has as its system HCT-116. Put plainly: Inhibition of PI3K/Akt signalling in human HCT116 cells assessed as reduction in AKT Ser473 phosphorylation at 1 uM after 1 hr by Western blot method. In kind it is cell-based. The method in brief:
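HCT-116 cells seeded at 1×10^6/well in DMEM with 10% FBS and grown 16 h at 37 °C. Exposed to compound or DMSO for 1 h at 37 °C, then lysed in ice-cold buffer and clarified at 12000 rpm, 20 min, 4 °C. Protein measured by BCA and run on SDS-PAGE. Immunoblotted for AKT, p-Ser473 AKT and β-actin, with chemiluminescent detection and densitometry. Three independent experiments, each in duplicate.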
For orientation: In western blotting, separated proteins are transferred to a membrane and probed.

Series [6] concerns Mus musculus. Put plainly: Toxicity in human HCT116 cells xenografted BALB/C mouse assessed as weight loss at 30 mg/kg, po dosed once daily for 14 days. Also on record: dose 30 mg/kg, route oral. In kind it is organism-based, HCT-116. The conditions noted are these: in vivo, 336 h. The method in brief:
as §2

One may read the pIC50 as the IC50 on a negative log10 scale, so that one unit is a factor of ten. A low value points to a high IC50. Consider `COc1c(NS(=O)(=O)C2CC2)cc(-c2ccc3nc(NC(=O)C4CC4)sc3c2)cc1C(N)=O`, for which the figures for the pIC50 (in series [1]; in the series on A549; in series [2]) were 4.84, 4.33 and 5.09, respectively.

With `COc1c(NS(=O)(=O)c2ccc(F)cc2)cc(-c2ccc3nc(NC(=O)C4CC4)sc3c2)cc1C(N)=O`, the pIC50 in series [1] is 5.70; in the series with A549, 5.20; in the series on MCF7 it was 5.80; in series [2] it was 5.54.

For `CC(=O)Nc1nc2ccc(-c3cnc(Cl)c(NS(=O)(=O)c4ccc(F)cc4)c3)cc2s1`, the pIC50 in series [1] is 6.29; in the series on A549, 6.70; in the series on MCF7 it was 6.28; in [2] it was 5.55.

As to `COc1c(NS(=O)(=O)c2ccc(C)cc2)cc(-c2ccc3nc(NC(C)=O)nn3c2)cc1C(N)=O`, in series [1], the pIC50 is 4.56.

`COc1c(NS(=O)(=O)c2ccc(F)cc2)cc(-c2ccc3nc(NC(=O)C4CC4)nn3c2)cc1C(N)=O` showed a pIC50 in series [1] of 4.36. This pIC50 lies 0.20 log units lower than the previous one.

For the compound `CCOC(=O)CNc1nc2ccc(-c3cc(NS(=O)(=O)c4ccc(F)cc4)c(OC)c(C(N)=O)c3)cc2s1`, in series [1], the pIC50 was under 4.30.

`NC(=O)c1cc(NS(=O)(=O)c2ccc(F)cc2)cc(-c2ccc3nc(NC(=O)C4CC4)sc3c2)c1` gave a pIC50 in [1] of under 4.30.

For the compound `COc1c(NS(=O)(=O)c2ccc(F)cc2)cc(-c2ccc3nc(NC4CC4)sc3c2)cc1C(N)=O`, in series [1], the pIC50 was under 4.30.

For `COc1c(NS(=O)(=O)c2ccc(F)cc2)cc(-c2ccc3nc(NC4CC4)sc3n2)cc1C(N)=O`, the pIC50 is 4.45 in series [1], 4.52 with A549, 4.48 in the series with MCF7 and 4.38 in [2].

In the case of `COc1c(NS(=O)(=O)c2ccc(F)cc2)cc(-c2ccc3nc(NC(C)=O)nn3c2)cc1C(N)=O`, the pIC50 in [1] was 4.60.

For `COc1c(NS(=O)(=O)c2ccc(F)cc2)cc(-c2ccn3nc(NC(C)=O)nc3c2)cc1C(N)=O`, in series [1], the pIC50 is 4.49. The pIC50 values of the last two compounds are within 0.2 log units of each other.

Turning to `NC(=O)c1cc(-c2ccc3nc(NC(=O)C4CC4)sc3c2)cc(NS(=O)(=O)c2ccc(F)cc2)c1Cl`, the pIC50 in series [1] was 4.94; with A549, under 4.30; in the series on MCF7 it was under 4.30; in series [2], 4.75.

`CC(=O)Nc1nc2ccc(-c3cc(NS(=O)(=O)c4ccc(F)cc4)c(Cl)c(C(N)=O)c3)cn2n1` had a negative-log IC50 (pIC50) in [1] of under 4.30.

Consider `COc1c(NS(=O)(=O)c2ccc(F)cc2)cc(-c2ccc3nc(NC(=O)C4CC4)sc3n2)cc1C(N)=O`, for which the pIC50 in series [1] was 5.60; in the series on A549 it was 5.09; in the series with MCF7 it was 4.66; in [2], 4.69.

In turn, `COc1c(NS(=O)(=O)c2ccc(F)cc2)cc(-c2ccn3nc(NC(=O)C4CC4)nc3c2)cc1C(N)=O` showed a pIC50 in [1] of under 4.30.

In the case of `COc1c(NS(=O)(=O)c2ccc(F)cc2)cc(-c2ccc3nc(NC(C)=O)sc3n2)cc1C(N)=O`, the pIC50 was 5.37 in [1], 5.37 in the series on A549, 4.90 in the series with MCF7 and 4.66 in series [2].

As for `COc1c(NS(=O)(=O)c2ccc(F)cc2)cc(-c2ccn3nc(N)nc3c2)cc1C(N)=O`, the pIC50 in series [1] was under 4.30.

A word on the inhibition in vivo: it is the change of the read-out against control, counted positive when it falls. Take `COc1c(NS(=O)(=O)c2ccc(F)cc2)cc(-c2ccc3nc(NC(C)=O)sc3c2)cc1C(N)=O`: in the series on Mus musculus [3], the Activity entry is listed as “Non-toxic”. Further, the inhibition in vivo at 30 mg/kg in series [4] was 46.9%. For the same compound, the pIC50 in series [1] is 5.71; in the series with A549 it was 5.77; in the series on MCF7, 6.30; in series [2], 5.32. In addition, the inhibition in vivo at 10 mg/kg in [5] was 40.1%. The inhibition entry with HCT-116 is “Active”.

In turn, `COc1c(NS(=O)(=O)C2CC2)cc(-c2ccc3nc(NC(C)=O)nn3c2)cc1C(N)=O` showed a pIC50 in series [1] of 4.44.

In the case of `COc1c(NS(=O)(=O)c2ccc(Cl)cc2)cc(-c2ccc3nc(NC(C)=O)nn3c2)cc1C(N)=O`, the pIC50 in series [1] was 4.50.

As to `Cn1c(=O)n(-c2ccc(C(C)(C)C#N)cc2)c2c3cc(-c4cnc5ccccc5c4)ccc3ncc21` [DACTOLISIB], the inhibition in vivo at 30 mg/kg in series [4] was 24.2%. Further, the pIC50 was 6.49 in [1], 7.00 with A549, 6.26 in the series on MCF7 and 5.63 in series [2]. Also, the Activity result in the series on Mus musculus [6] is recorded as “Toxic”. The inhibition entry with HCT-116 is “Active”.
